Measurements reported in paper PMC9066701 (RSC Advances, 2019).
Read-outs that look alike come from different tables or passages of the source.

Experiments:
HepG-2 cells [1] = test: Mitochondrial membrane potential by JC-1 staining; format: cell-based, human; details: HepG-2, 30 μM, 48 hours, negative control 5.42
[2] = tested on: HepG-2 human hepatocellular carcinoma cell line; test: MTT cytotoxicity assay, HepG-2; format: cell-based; details: read-out: IC50 HepG-2
Outline: (§1)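 Adherent cells kept in DMEM with 10% FBS at 37 °C, 5% CO2, seeded at 5 × 10^3 cells per well and left overnight. Test compound in DMF diluted in medium (DMF final < 0.4%) for 48 h at 37 °C. MTT (5 mg mL−1) added for 4 h, formazan dissolved in DMSO, A570 read. IC50 from % inhibition versus log concentration; cisplatin run as reference.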

[3] = tested on: SGC7901 gastric cancer cell line; test: MTT cytotoxicity assay, SGC7901; format: cell-based; details: read-out: IC50 SGC7901, 48 h drug exposure
Outline: as §1

[4] = tested on: NCI-H460 large cell lung cancer cell line; test: MTT cytotoxicity assay, NCI-H460; format: cell-based; details: read-out: IC50 NCI-H460
Outline: as §1

[5] = tested on: SGC7901/CDDP cisplatin-resistant gastric cancer cell line; test: MTT cytotoxicity assay, SGC7901/CDDP; format: cell-based; details: read-out: IC50 SGC7901/CDDP, 48 h drug exposure
Outline: as §1

[6] = tested on: MCF-7 human breast carcinoma cell line; test: MTT cytotoxicity assay, MCF-7; format: cell-based; details: read-out: IC50 MCF-7
Outline: as §1

[7] = tested on: HUVEC human umbilical vein endothelial cell line; test: MTT cytotoxicity assay, HUVEC; format: cell-based; details: read-out: IC50 HUVEC, 48 h drug exposure, normal cells
Outline: as §1

HepG-2 cells [8] = test: Annexin V-FITC/PI apoptosis assay by flow cytometry; format: cell-based, human; details: HepG-2, 50 μM, 24 hours
[9] = tested on: BGC803 human gastric cancer cell line; test: MTT cytotoxicity assay, BGC803; format: cell-based; details: read-out: IC50 BGC803
Outline: as §1

[10] = PBS, 37 °C, pH 7.0; cited from earlier work
[11] = reported for kiteplatin; same experimental conditions; cited from earlier work

## N.N.[Cl][Pt][Cl] [Cisplatin, cisplatin]
HepG-2 cells [1]
  Red-green fluorescence ratio (FL2/FL1): 0.54
[2]; MTT assay, 48 h drug exposure
  IC50: 27.8 ± 2.56 µM
[3]
  IC50: 9.96 ± 0.87 µM
[4]; MTT assay, 48 h drug exposure
  IC50: 14.8 ± 1.35 µM
[5]
  IC50: 35.6 ± 2.55 µM
[6]; MTT assay, 48 h drug exposure
  IC50: 29.2 ± 1.38 µM
[7]
  IC50: 36.9 ± 2.23 µM
HepG-2 cells [8]
  apoptotic rate (early + late): 28.79%
[9]; MTT assay, 48 h drug exposure
  IC50: 21.6 ± 1.35 µM

## O=C(O)C(Cl)Cl [DCA, Dichloroacetate]
HepG-2 cells [1]
  Red-green fluorescence ratio (FL2/FL1): 4.17
[2]; Homo sapiens, HepG2, 48 h
  IC50: > 100 µM
[4]; Homo sapiens, NCI-H460, 48 h
  IC50: > 100 µM
[6]; Homo sapiens, MCF7, 48 h
  IC50: > 100 µM
[9]; Homo sapiens, BGC803, 48 h
  IC50: > 100 µM

## ct-[Pt(NH3)2(TFA)2(CBCDA)] [ct-[Pt(NH3)2(TFA)2(CBCDA)] (5)]
[10]
  t1/2: 2.37 h

## N.N.O=C([O-])C1(C(=O)[O-])CCC1.[Pt+2] [Carboplatin, carboplatin]
HepG-2 cells [1]
  Red-green fluorescence ratio (FL2/FL1): 2.56
[2]; MTT assay, 48 h drug exposure
  IC50: 42.3 ± 2.55 µM
[4]; MTT assay, 48 h drug exposure
  IC50: 52.9 ± 4.98 µM
[6]; MTT assay, 48 h drug exposure
  IC50: 179 ± 10.6 µM
[9]; MTT assay, 48 h drug exposure
  IC50: 77.1 ± 5.35 µM

## NC1CCC(N)CC1.[Cl][Pt+2][Cl] (stereo not shown) [kiteplatin]
[11]
  half-life: 1 h

## N#CC(C#N)=NNc1cccc(Cl)c1 [CCCP, carbonylcyanide-m-chlorophenylhydrazone]
HepG-2 cells [1]
  Red-green fluorescence ratio (FL2/FL1): 0.04

## O=C1[O][Pt]2([NH][C@@H]3CCCC[C@H]3[NH]2)[O]C1=O [Oxaliplatin, oxaliplatin]
HepG-2 cells [1]
  Red-green fluorescence ratio (FL2/FL1): 0.94
[2]; MTT assay, 48 h drug exposure
  IC50: 26.5 ± 2.55 µM
[3]
  IC50: 13.5 ± 1.55 µM
[4]; MTT assay, 48 h drug exposure
  IC50: 13.4 ± 1.13 µM
[5]
  IC50: 99.4 ± 5.23 µM
[6]; MTT assay, 48 h drug exposure
  IC50: 41.3 ± 3.43 µM
[7]
  IC50: 51 ± 4.42 µM
HepG-2 cells [8]
  apoptotic rate (early + late): 21.74%
[9]; MTT assay, 48 h drug exposure
  IC50: 29.1 ± 1.65 µM
